The text below walks through data of ChEMBL document CHEMBL1144911, “Synthesis and biological evaluation of 5-substituted derivatives of the potent antiherpes agent (north)-methanocarbathymine” (J Med Chem, 2003).

The test system of data set [1] is Human alphaherpesvirus 3. Put plainly: Antiviral activity against 07/1 strain of thymidine kinase negative (TK-) Varicella-Zoster Virus (VZV). Format: functional, organism-based.
Data set [2] has as its system Human alphaherpesvirus 3. Put plainly: Antiviral activity against OKA strain of thymidine kinase positive(TK+) Varicella-Zoster Virus (VZV). The class given is functional, organism-based.
Data set [3] has as its system Human alphaherpesvirus 3. Put plainly: Minimum cytotoxic concentration that causes alterations of VZV infected Osteosarcoma cell morphology. The class given is functional.
In data set [4] the test system is Human alphaherpesvirus 3. Put plainly: Effective concentration against TK+ Varicella-Zoster Virus (VZV) OKA strain. The class given is functional, organism-based.
Data set [5] concerns Human alphaherpesvirus 3. Put plainly: Effective concentration against TK+ Varicella-Zoster Virus (VZV)YS strain. The class given is functional, organism-based.
The subject of data set [6] is Human alphaherpesvirus 3. Put plainly: Effective concentration against TK- Varicella-Zoster Virus (VZV) 07/1 strain. Format: functional, organism-based.
Data set [7] deals with Human alphaherpesvirus 3. Put plainly: Effective concentration against TK- Varicella-Zoster Virus (VZV) YS/R strain. Format: functional, organism-based.
Data set [8] relates to Human alphaherpesvirus 3. Put plainly: Antiviral activity against YS strain of thymidine kinase positive(TK+) Varicella-Zoster Virus (VZV). Format: functional, organism-based.
Data set [9] deals with Human alphaherpesvirus 3. Put plainly: Antiviral activity against YS/R strain of thymidine kinase negative(TK-) Varicella-Zoster Virus (VZV). The class given is functional, organism-based.
A short description of data set [10]: Cytotoxic concentration that produces 50% inhibition of cell growth. Format: functional.
The nature of data set [11]: Minimum cytotoxic concentration that causes microscopically detectable alterations of cell morphology. Format: functional.
Data set [12] deals with Human alphaherpesvirus 3. Put plainly: Cytotoxic concentration that causes growth inhibition of VZV infected Osteosarcoma cells. The class given is functional.
For data set [13], the system named is Human alphaherpesvirus 3. Put plainly: Effective concentration of compound against Varicella-Zoster Virus (VZV); Range is 0.06-0.12 uM. Format: functional, organism-based.
The nature of data set [14]: Catalytic rate constant was determined. Format: ADME.
Data set [15] relates to HFF. Put plainly: Cytotoxic concentration for 50% inhibition of cell growth of HSV-1 infected HFF cells determined by CPE assay. The class given is functional. As to conditions: Homo sapiens.
The subject of data set [16] is HFF. Put plainly: Cytotoxic concentration for 50% inhibition of cell growth of HSV-1 infected HFF cells determined by VPR assay. Format: functional. As to conditions: Homo sapiens.
The subject of data set [17] is HFF. Put plainly: Cytotoxic concentration for 50% inhibition of cell growth of HSV-2 infected HFF cells determined by CPE assay. As to conditions: Homo sapiens. The class given is functional.
Data set [18] concerns HFF. Put plainly: Cytotoxic concentration for 50% inhibition of cell growth of HSV-2 infected HFF cells determined by VPR assay. As to conditions: Homo sapiens. The class given is functional. Put shortly:
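Run in virus-infected HFF cells within the plaque reduction assay set-up. […] The value was converted from μg/mL to μM.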

Data set [19] has as its system HFF. Put plainly: Concentration to reduce Cowpox virus plaque reduction (VPR) by 50% in HFF cells. The class given is functional, cell-based. As to conditions: Homo sapiens.
In data set [20] the test system is HFF. Put plainly: Concentration to reduce vaccinia virus plaque reduction (VPR) by 50% in HFF cells. Format: functional, cell-based. As to conditions: Homo sapiens.
Data set [21] has as its system HFF. Put plainly: Inhibitory concentration for HSV-1 plaque reduction (VPR) by 50% in HFF cells. The class given is functional, cell-based. As to conditions: Homo sapiens.
Data set [22] has as its system HFF. Put plainly: Inhibitory concentration for HSV-2 plaque reduction (VPR) by 50% in HFF cells. As to conditions: Homo sapiens. The class given is functional, cell-based.
Data set [23] deals with Human alphaherpesvirus 1. Put plainly: Inhibitory concentration required to reduce HSV-1 induced cytopathogenic effect (CPE) by 50 % in HFF cells. Format: functional, organism-based, herpes simplex virus. As to conditions: Human alphaherpesvirus 1, HFF.
Data set [24] deals with Human alphaherpesvirus 2. Put plainly: Inhibitory concentration required to reduce HSV-2 induced cytopathogenic effect (CPE) by 50 % in HFF cells. As to conditions: Human alphaherpesvirus 2, HFF. The class given is functional, organism-based. In general terms: Cytopathic effects are the visible damage that an infection or toxin causes in cultured cells.
Data set [25] deals with HFF. Put plainly: Inhibitory concentration to reduce Cowpox virus induced cytopathogenic effect by 50% in HFF cells. As to conditions: Homo sapiens. Format: functional, cell-based.
The test system of data set [26] is HFF. Put plainly: Inhibitory concentration to reduce vaccinia virus induced cytopathogenic effect by 50% in HFF cells. The class given is functional, cell-based. As to conditions: Homo sapiens.
Data set [27] can be described thus: (§1) Inhibition constant against HSV-1 TK. Format: functional, herpes simplex virus.
The species entered for data set [28] is Homo sapiens. Put plainly: (§2) Inhibitory concentration required to reduce HSV-1 induced cytopathogenic effect (CPE) in human skin fibroblast. Format: functional, organism-based.
The species entered for data set [29] is Homo sapiens. Put plainly: Inhibitory concentration required to reduce HSV-1 induced virus plaque reduction (VPR) in human skin fibroblast. The class given is functional, organism-based.
For data set [30], the species on record is Homo sapiens. Put plainly: Inhibitory concentration required to reduce HSV-2 induced cytopathogenic effect in human skin fibroblast. The class given is functional, organism-based.
Data set [31] is filed under the species Homo sapiens. Put plainly: Inhibitory concentration required to reduce HSV-2 induced virus plaque reduction (VPR) in human skin fibroblast. The class given is functional, organism-based.
The species named for data set [32] is Homo sapiens. Put plainly: Inhibitory concentration required to reduce cowpox virus induced cytopathogenic effect (CPE) in human skin fibroblast. Format: functional, organism-based.
The species named for data set [33] is Homo sapiens. Put plainly: Inhibitory concentration required to reduce cowpox virus induced virus plaque reduction (VPR) in human skin fibroblast. Format: functional, organism-based.
The species entered for data set [34] is Homo sapiens. Put plainly: Inhibitory concentration required to reduce vaccinia virus induced virus plaque reduction (VPR) in human skin fibroblast. Format: functional, organism-based.
For data set [35], the species on record is Homo sapiens. Put plainly: Cytotoxic concentration that produces 50% growth inhibition of human skin fibroblast in VPR assay. Format: functional.
Data set [36] can be described thus: Cytotoxic concentration against non transfected osteosarcoma cells non transfected (MG-63-hTK1). Format: functional. Put shortly:
(§3)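 Osteosarcoma lines (143B-TK⁻ with 0.1 mg/mL 5-BrdU selection; MG-63-hTK1; 143B-TK⁺-HSV1-WT with HAT) grown in MEM/10% FCS. Seeded at 2 × 10³ (143B lines) or 1.5 × 10³ (MG-63) cells/well, exposed to five concentrations over 0.5–500 μM for 4.5 days at 37 °C/5% CO₂. XTT added for 9 h, A450 (ref 750 nm) read against untreated wells. Three independent series in triplicate.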

Data set [37] can be described thus: Cytotoxic concentration against osteosarcoma cells stably transfected with HSV-1 TK (143B-TK+-HSV-1-WT). The class given is functional. As to conditions: Human alphaherpesvirus 1. Summed up: as §3
Data set [38] in a line: Selectivity index calculated as CC50/EC50 in the VPR assay of HSV-1. The class given is functional.
Data set [39] in a line: Selectivity index calculated as CC50/EC50 in the study of VPR assay of vaccinia virus. Format: functional.
Data set [40] can be described thus: Selectivity index calculated as CC50/EC50 in the study of cytopathogenic effect by HSV-1. The class given is functional.
A short description of data set [41]: Selectivity index calculated as CC50/EC50 in the study of cytopathogenic effect by vaccinia virus. The class given is functional.
Data set [42] is filed under the species Homo sapiens. Put plainly: Cytotoxic concentration that produces 50% growth inhibition of human skin fibroblast in CPE assay. The class given is functional.
Data set [43] is filed under the species Homo sapiens. Put plainly: Inhibitory concentration required to reduce vaccinia virus induced cytopathogenic effect (CPE) in human skin fibroblast. Format: functional, organism-based.
The subject of data set [44] is Thymidine kinase (Herpes simplex virus type 1). Put plainly: Catalytic turnover constant against HSV-1 thymidine kinase.
For data set [45], the system named is HFF. Put plainly: Concentration for HSV-1 plaque reduction (VPR) by 50% in HFF cells. The class given is functional, cell-based. As to conditions: Homo sapiens.
Data set [46] concerns HFF. Put plainly: Concentration for HSV-2 plaque reduction (VPR) by 50% in HFF cells. As to conditions: Homo sapiens. Format: functional, cell-based.
Data set [47] concerns Human alphaherpesvirus 1. The description is as §2. Format: functional, organism-based, herpes simplex virus.
Data set [48] in a line: as §1. The class given is functional, herpes simplex virus. Put shortly:
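Purified HSV-1 TK converts [methyl-³H]thymidine to its monophosphate in 50 mM Tris pH 7.5, 5 mM MgCl₂, 5 mM ATP, 2.5 mg/mL BSA under initial-velocity conditions. Three inhibitor concentrations are used, and apparent Ki is taken from Lineweaver–Burk double-reciprocal plots. Six independent assays.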
This is another data set of the same source.

Where only a bound is given, the exact number is not on record here.

Consider `O=c1[nH]c(=O)n([C@H]2C[C@H](O)[C@@H](CO)O2)cc1/C=C/Br` [BRIVUDINE], for which the EC50 is more than 150 µM in [1]; 0.005 µM in data set [2]; 0.005 µM in data set [4]; 0.008 µM in data set [5]; more than 150 µM in data set [6]; more than 150 µM in [7]. In addition, the EC50 is 0.008 µM in data set [8] and more than 150 µM in data set [9]. In addition, the MCC in [3] and in data set [11] was more than 150 µM each time. Further, the CC50 in data set [10] and in [12] was more than 400 µM each time.
Compound `O=c1[nH]c(=O)n([C@H]2C[C@@H](CO)[C@H](O)C2)cc1/C=C/Br` had an EC50 in [13] of 0.12 µM.
For `O=c1[nH]c(=O)n([C@H]2C[C@H](O)[C@]3(CO)C[C@H]23)cc1Br`, the EC50 is more than 20 µM in [1]; 10.7 µM in data set [19]; 8.19 µM in [20]; 0.095 µM in data set [21]; 0.378 µM in data set [22]; 1.23 µM in [23]. Besides, the EC50 in [24] was found to be 2.2 µM; in [25] it was 36.3 µM; in data set [26], 2.01 µM; in data set [28], 1.23 µM; in data set [29] it was 0.095 µM; in data set [30] it was 2.2 µM. For the same compound, the EC50 was 0.378 µM in data set [31]; 36.3 µM in data set [32]; 10.7 µM in [33]; 8.19 µM in data set [34]; 0.2 µM in data set [2]; 0.2 µM in data set [4]. The EC50 was 0.2 µM in data set [5]; more than 20 µM in data set [6]; 4 µM in data set [7]; 0.2 µM in data set [8]; 4 µM in data set [9]; 2.01 µM in data set [43]. Also, the k cat in [14] and in [44] was 0.15 s⁻¹ in each case. For the same compound, the CC50 is more than 315 µM in data set [15]; more than 315 µM in data set [16]; more than 315 µM in [17]; more than 315 µM in [18]; more than 315 µM in data set [35]; 330 µM in [36]. In addition, the CC50 is 150 µM in data set [37], more than 200 µM in data set [10], more than 315 µM in [42] and more than 200 µM in [12]. This compound also returned a Ki in [27] of 69.8 µM. Besides, the MCC in [3] and in data set [11] was more than 50 µM in each case. Moreover, the SI is more than 3320 in [38], more than 38 in data set [39], more than 256 in [40] and more than 156 in data set [41].
In the case of `Nc1nc2c(ncn2COCCO)c(=O)[nH]1` [ACYCLOVIR], the EC50 in [45] turned out to be 1.1 µM; in [46], 1.68 µM; in data set [23], 2.22 µM; in [24], 10.2 µM; in data set [47] it was 2.22 µM; in [29], 1.1 µM. For the same compound, the EC50 in data set [30] was 10.2 µM; in data set [31] it was 1.68 µM.
For `O=c1[nH]c(=O)n([C@H]2C[C@H](O)[C@]3(CO)C[C@H]23)cc1/C=C/Br`, the EC50 in data set [1] was more than 5 µM; in data set [23], 6.41 µM; in [24] it was more than 291 µM; in data set [28], 6.41 µM; in data set [30], more than 291 µM; in [2], 0.005 µM. Further, the EC50 was 0.005 µM in data set [4]; 0.007 µM in [5]; more than 5 µM in [6]; more than 5 µM in data set [7]; 0.007 µM in data set [8]; more than 5 µM in [9]. The k cat in data set [14] and in [44] was 0.07 s⁻¹ each time. The compound also gave a Ki in [48] of 62.9 µM. Further, the cytotoxic concentration (CC50) in [15] is more than 291 µM; in data set [17] it was more than 291 µM; in data set [10] it was more than 200 µM; in data set [42] it was more than 291 µM; in [12], more than 200 µM. Besides, the MCC in data set [3] and in data set [11] was more than 5 µM each time.

In general, EC50 refers to the midpoint of the concentration-response curve. Low values mean higher potency in that assay, high ones lower potency in that assay. By CC50 is commonly meant the concentration giving 50% cytotoxicity. Read a high CC50 as lower toxicity to the cells. A word on the Ki: it is a dissociation constant, usually derived from enzyme kinetics or from competition with a known ligand.
